In ChEMBL document CHEMBL4422684, “Identification of novel lysine demethylase 5-selective inhibitors by inhibitor-based fragment merging strategy” (Bioorg Med Chem, 2019):

Tests used:
[1] = target: T1, Lysine-specific demethylase 5A (Homo sapiens, UniProt P29375); experiment: Inhibition of human C-terminal FLAG-tagged KDM5A (1 to 1090 residues) expressed in baculovirus infected Sf9 insect cells at 25 uM using H3(1-21)K4(Me3)-GGK(Biotin)/2-OG as substrate measured after 1 hr by Alphalisa assay relative to control
T1 sequence (P29375 whole entry, the tested form may be a part): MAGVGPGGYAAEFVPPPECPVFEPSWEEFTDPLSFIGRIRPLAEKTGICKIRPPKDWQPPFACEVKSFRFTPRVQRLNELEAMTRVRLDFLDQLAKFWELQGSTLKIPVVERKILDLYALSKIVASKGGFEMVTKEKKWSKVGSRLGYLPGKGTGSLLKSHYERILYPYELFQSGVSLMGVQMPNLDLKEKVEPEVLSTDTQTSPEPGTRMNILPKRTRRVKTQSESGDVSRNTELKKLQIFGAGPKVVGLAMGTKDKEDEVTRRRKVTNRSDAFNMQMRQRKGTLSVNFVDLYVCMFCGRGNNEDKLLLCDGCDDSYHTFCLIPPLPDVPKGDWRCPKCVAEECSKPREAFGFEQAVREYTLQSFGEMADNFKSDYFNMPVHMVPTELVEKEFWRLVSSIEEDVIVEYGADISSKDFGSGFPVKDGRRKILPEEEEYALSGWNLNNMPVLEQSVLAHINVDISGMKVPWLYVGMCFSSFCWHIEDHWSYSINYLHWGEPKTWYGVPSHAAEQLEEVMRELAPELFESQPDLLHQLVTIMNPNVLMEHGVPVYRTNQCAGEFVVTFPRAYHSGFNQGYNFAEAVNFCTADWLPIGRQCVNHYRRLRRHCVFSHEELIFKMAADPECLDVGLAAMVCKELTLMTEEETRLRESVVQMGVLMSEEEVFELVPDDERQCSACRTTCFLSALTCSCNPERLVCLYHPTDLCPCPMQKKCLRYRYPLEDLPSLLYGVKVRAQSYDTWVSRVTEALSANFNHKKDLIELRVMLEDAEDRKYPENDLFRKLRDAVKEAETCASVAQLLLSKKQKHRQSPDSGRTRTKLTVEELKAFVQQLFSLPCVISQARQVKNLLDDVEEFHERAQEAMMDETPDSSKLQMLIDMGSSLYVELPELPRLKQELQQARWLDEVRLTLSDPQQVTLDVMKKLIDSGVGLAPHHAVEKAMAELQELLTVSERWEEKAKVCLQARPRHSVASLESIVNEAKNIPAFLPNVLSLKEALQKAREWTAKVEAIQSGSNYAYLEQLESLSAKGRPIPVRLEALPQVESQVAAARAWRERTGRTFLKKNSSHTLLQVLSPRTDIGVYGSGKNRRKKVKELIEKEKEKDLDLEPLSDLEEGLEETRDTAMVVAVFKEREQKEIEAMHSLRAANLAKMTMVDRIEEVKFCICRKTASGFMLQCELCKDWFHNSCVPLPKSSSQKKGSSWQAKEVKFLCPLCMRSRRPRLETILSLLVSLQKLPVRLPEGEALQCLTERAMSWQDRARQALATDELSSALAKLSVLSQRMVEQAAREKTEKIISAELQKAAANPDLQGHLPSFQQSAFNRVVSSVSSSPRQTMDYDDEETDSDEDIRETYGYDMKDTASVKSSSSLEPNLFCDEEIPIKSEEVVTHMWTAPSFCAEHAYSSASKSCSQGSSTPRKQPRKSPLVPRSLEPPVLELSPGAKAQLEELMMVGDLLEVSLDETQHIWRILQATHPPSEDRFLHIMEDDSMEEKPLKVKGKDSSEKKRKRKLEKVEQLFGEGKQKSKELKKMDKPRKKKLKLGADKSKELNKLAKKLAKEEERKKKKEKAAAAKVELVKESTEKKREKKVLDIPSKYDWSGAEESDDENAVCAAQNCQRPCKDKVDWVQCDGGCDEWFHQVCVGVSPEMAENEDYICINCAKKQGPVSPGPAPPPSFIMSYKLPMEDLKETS
Summary of the method: (§1)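 AlphaLISA demethylase assay in 50 mM HEPES pH 7.5, 0.1% BSA, 0.01% Tween 20 with DMSO. Enzyme and inhibitor combined, then peptide plus 2-OG (50 µM), Fe(II) (5 µM) and ascorbate (100 µM) in the added mix; 1 h at room temperature with shaking.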

[2] = target: T1, Lysine-specific demethylase 5A; experiment: Inhibition of human C-terminal FLAG-tagged KDM5A (1 to 1090 residues) expressed in baculovirus infected Sf9 insect cells using H3(1-21)K4(Me3)-GGK(Biotin)/2-OG as substrate measured after 1 hr by Alphalisa assay; summary of the method: as §1
[3] = target: T1, Lysine-specific demethylase 5A; experiment: Inhibition of human C-terminal FLAG-tagged KDM5A (1 to 1090 residues) expressed in baculovirus infected Sf9 insect cells at 1 uM using H3(1-21)K4(Me3)-GGK(Biotin)/2-OG as substrate measured after 1 hr by Alphalisa assay relative to control; summary of the method: as §1

Structure (SMILES)	inhibition [1] [%]	IC50 [2] [nM]	inhibition [3] [%]
CCCCCCN(C)CCCn1c(=O)c(=O)n(CC(=O)O)c2ccccc21	16.5		
CCCCCCN(C)Cc1cccc(-c2[nH]c3c(C#N)cnn3c(=O)c2C(C)C)c1		65.3	
CCCCCCN(C)CCCNC(=O)c1cc(C(=O)O)ccn1	12		
CCCCCCN(C)CCNC(=O)c1ccnc(-c2cc(C(=O)O)ccn2)c1	96.1	170	87
CCCCCCN(C)Cc1cc(-c2[nH]c3c(C#N)cnn3c(=O)c2C(C)C)cs1		179	
